One assay addresses Adenosine receptor A2a (Rattus norvegicus, UniProt P30543). Description: Binding affinity for Adenosine A2A receptor in rat brain membranes using [3H]CGS-21680. The assay is classed as cell membranes.
The target of assay [1] is T1, Adenosine receptor A2b (Rattus norvegicus) (UniProt P29276).
T1 sequence (whole entry): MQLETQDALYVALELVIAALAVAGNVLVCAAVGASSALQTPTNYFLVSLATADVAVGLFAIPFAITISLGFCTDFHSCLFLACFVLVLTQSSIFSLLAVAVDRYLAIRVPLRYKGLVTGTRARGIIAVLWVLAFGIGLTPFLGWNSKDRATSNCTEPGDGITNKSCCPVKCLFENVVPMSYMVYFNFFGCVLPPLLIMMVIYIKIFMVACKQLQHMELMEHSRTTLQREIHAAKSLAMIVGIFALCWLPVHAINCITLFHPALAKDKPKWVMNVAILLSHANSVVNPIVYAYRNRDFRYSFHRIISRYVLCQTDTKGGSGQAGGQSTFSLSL
Nature of the assay: Agonist activity as cAMP production in CHO cells expressing rat Adenosine A2B receptor at 100 uM. Type of assay: functional, cell-based. Put shortly:
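Rat A2B receptor cDNA transfected into CHO cells; agonism read as cAMP production with test compound at 100 µM, given as percentage of NECA-induced activity.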
A general note: Cyclic AMP is a second messenger, typically raised through Gs and lowered through Gi signalling.

The species named for assay [2] is Rattus norvegicus. Description: Ratio of affinity for A1 AND P3LP receptor.
The next assay addresses T2, Adenosine receptor A3 (Rattus norvegicus, UniProt P28647).
T2 sequence (P28647 whole entry): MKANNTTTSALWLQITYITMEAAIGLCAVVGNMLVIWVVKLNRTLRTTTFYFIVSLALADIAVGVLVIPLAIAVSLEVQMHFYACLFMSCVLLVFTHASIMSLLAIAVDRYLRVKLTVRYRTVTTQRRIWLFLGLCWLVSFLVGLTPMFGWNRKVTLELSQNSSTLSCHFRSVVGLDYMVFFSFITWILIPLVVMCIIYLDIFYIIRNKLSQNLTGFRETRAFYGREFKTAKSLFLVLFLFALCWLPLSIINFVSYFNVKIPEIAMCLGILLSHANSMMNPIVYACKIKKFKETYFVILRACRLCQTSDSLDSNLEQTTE
Description: Binding affinity for adenosine A3 receptor in CHO cell membranes using [125I]IB-MECA.

The target in another assay is T3, Adenosine receptor A1 (Rattus norvegicus, UniProt P25099).
T3 sequence (P25099 whole entry): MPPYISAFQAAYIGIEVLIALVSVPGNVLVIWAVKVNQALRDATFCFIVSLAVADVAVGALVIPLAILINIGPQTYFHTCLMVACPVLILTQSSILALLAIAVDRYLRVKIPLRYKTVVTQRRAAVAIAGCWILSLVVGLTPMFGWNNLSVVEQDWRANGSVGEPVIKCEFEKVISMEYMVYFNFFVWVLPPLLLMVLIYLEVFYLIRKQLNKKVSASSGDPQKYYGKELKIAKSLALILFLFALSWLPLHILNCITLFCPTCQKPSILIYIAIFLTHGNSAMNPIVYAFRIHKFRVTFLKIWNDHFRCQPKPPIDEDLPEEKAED
Description: Binding activity against Adenosine A1 receptor from rat brain membranes using [3H]8-cyclopentyl-1,3-dipropylxanthine (DPCPX).

For assay [3], the species on record is Rattus norvegicus. Nature of the assay: Ratio of affinity for A2A and P3LP receptors.
Assay [4] is filed under the species Rattus norvegicus. Nature of the assay: Ratio of affinity for A3 and P3LP receptors.

SMILES strings stand for the structures.

Chain of Adenosine receptor A2a (P30543 whole entry): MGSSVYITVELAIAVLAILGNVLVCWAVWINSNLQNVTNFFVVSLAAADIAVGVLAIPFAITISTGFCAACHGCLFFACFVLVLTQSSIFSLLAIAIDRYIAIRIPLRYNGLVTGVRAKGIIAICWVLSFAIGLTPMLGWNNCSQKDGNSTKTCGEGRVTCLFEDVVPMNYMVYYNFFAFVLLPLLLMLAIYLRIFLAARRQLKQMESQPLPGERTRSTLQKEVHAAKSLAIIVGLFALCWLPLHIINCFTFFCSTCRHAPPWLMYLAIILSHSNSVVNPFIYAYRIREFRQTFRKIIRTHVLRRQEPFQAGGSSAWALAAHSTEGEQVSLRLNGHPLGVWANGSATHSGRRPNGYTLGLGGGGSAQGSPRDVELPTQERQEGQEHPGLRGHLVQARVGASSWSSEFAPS

By Ki is commonly meant the dissociation constant of the complex between target and ligand, obtained from inhibition or displacement. Read a high Ki as weaker binding. With `CCCCCNC(=O)[C@H]1O[C@@H](n2cnc3c(N)ncnc32)[C@H](O)[C@@H]1O`, the inhibition constant (Ki) is 605 nM at Adenosine receptor A2a, 5560 nM on Adenosine receptor A3 and 979 nM at Adenosine receptor A1. The molecule also displayed an Activity in assay [1] of 3.4%. Also, the Ratio in the assay listed under Rattus norvegicus [2] turned out to be 80.2; in the assay listed under Rattus norvegicus [3], 49.6; in the assay listed under Rattus norvegicus [4], 456.
In the case of `CCNC(=O)[C@H]1O[C@@H](n2cnc3c(N)ncnc32)[C@H](O)[C@@H]1O`, in assay [1], the Activity stood at 100.
As to `C#CC(O)[C@H]1O[C@@H](n2cnc3c(N)ncnc32)[C@H](O)[C@@H]1O` (some centres not stated), the Ki on Adenosine receptor A2a came to 2110 nM; at Adenosine receptor A3, 310000 nM; at Adenosine receptor A1, 897 nM. In assay [1], this molecule displayed an Activity of 10%. For the same molecule, the Ratio turned out to be 44.9 in the assay filed under Rattus norvegicus [2], 105 in the assay listed under Rattus norvegicus [3] and 15500 in the assay listed under Rattus norvegicus [4].
As to `Nc1ncnc2c1ncn2[C@@H]1O[C@H](C(=O)NC2CCCCC2)[C@@H](O)[C@H]1O`, the figures for the Ki at Adenosine receptor A2a, on Adenosine receptor A3 and on Adenosine receptor A1 were 2500 nM, 15100 nM and 5020 nM, respectively. In assay [1], the Activity was 1.9%. In addition, the Ratio was 275 in the assay filed under Rattus norvegicus [2], 137 in the assay listed under Rattus norvegicus [3] and 830 in the assay listed under Rattus norvegicus [4].

These data come from ChEMBL document CHEMBL1134608, “Nucleosides and nucleotides. 200. Reinvestigation of 5'-N-ethylcarboxamidoadenosine derivatives: structure-activity relationships for P(3) purinoceptor-like proteins” (J Med Chem, 2001).
